PRMT1 inh – blocks human protein arginine methyltransferase 1 | inhibition, % at 2.79 µM | 370,000 tested, 1.3% active | recombinant PRMT1, activity-based probe fluorescence polarization | AID 652257 | Q99873;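 active = inhibition above about 21% made by adding two undisclosed values, limit read from the data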
JMJD2C inh – human JMJD2C demethylase inhibition; GST-JMJD2C(1-420) H3K9me3 demethylation, DELFIA europium; inhibition, % at 2.35 µM; 330,000 tested, 0.069% active;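 active = more than half of a compound's replicate wells show inhibition beyond 50%, single wells judged on their own value; inconclusive = some, but no more than half, of replicates pass 50% inhibition; inactive = no replicate passes 50% inhibition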;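 also: signal counts dimethyl H3K9 product captured on neutravidin plate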
ABHD4 inh – ABHD4 (mouse) inhibition, primary FP screen; purified mABHD4, FP-Rh probe fluorescence polarization; AID 720543; 370,000 tested, 0.54% active; Q8VD66; inhibition, % at 8.92 µM;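 active = inhibition exceeding the mean over every tested compound plus 3 SD, cut at about 30% in these data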
Target sequence (Q8VD66 whole entry, looked up): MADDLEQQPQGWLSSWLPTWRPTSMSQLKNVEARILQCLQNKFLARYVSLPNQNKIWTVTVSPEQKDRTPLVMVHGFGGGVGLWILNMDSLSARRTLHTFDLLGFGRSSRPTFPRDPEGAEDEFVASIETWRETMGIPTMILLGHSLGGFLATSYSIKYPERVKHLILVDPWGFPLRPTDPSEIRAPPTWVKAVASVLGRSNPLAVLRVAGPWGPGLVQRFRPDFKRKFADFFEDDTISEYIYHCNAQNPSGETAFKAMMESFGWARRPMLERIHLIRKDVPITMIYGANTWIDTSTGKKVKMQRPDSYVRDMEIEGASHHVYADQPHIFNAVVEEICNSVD
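Assay system: wild-type mouse ABHD4 protein; compound: single nominal dose of 8.92 µM, 0.89% DMSO final; schedule: 45 min + 60 min at 25 °C; measured by: FP readout, ex 525 nm / em 598 nm; evaluation: % inhibition of FP-Rh probe binding versus controls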
HTRA1 inhibitor – blocks human HTRA1 serine peptidase; Q92743; recombinant HTRA1, FP-rhodamine activity-based probe, fluorescence polarization; inhibition, % at 5.96 µM; 340,000 tested, 0.5% active; AID 504803; in the data active = inhibition above about 36%
SIAE inh – blocks human sialic acid acetylesterase; SIAE FP-Rh probe binding, fluorescence polarization; inhibition, % at 9.66 µM; 370,000 tested, 0.69% active; AID 1053197;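 active = inhibition above a cutoff: mean of compounds within the control limits plus 3 SD of those, cut at about 17% in these data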
SIAE inh conf – human SIAE inhibition, confirmation | 2,300 tested, 13% active | AID 1117263 | shares compounds with SIAE inh | inhibition, % at 9.66 µM | SIAE FP-Rh activity-based probe, fluorescence polarization;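 active = mean inhibition of the replicates above the hit cutoff set in the primary screen, cut at about 17% in these data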;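 also: inhibitors lower polarization as more probe stays unbound to SIAE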
Numbers stand for hits; . = inactive; ? = inconclusive; / = not tested or not shown. Compounds with a hit are over-represented: about 2.4% of the library has one in this group of screens.

SMILES | PRMT1 inh | JMJD2C inh | ABHD4 inh | HTRA1 inhibitor | SIAE inh | SIAE inh conf
CC(=O)c1cccc(NC(=S)NCCCCc2ccccc2)c1 | . | . | . | . | 42 | 47
Cc1cc(C(=O)O)ccc1-n1c(C)ccc1C | / | . | / | / | / | /
COCCOC(=O)C1=C(C)NC(=O)NC1c1cn(-c2ccccc2)nc1-c1cccs1 (stereo unspecified) | . | . | . | . | . | /
COc1ccc(NC(=O)C(c2ccccc2)n2c(=O)c(-c3ccco3)nc3ccccc32)cc1 (stereo unspecified) | . | / | . | / | . | /
Cc1nc2sc(C(=O)NCc3ccncc3)c(N)c2c(C)c1Cl | . | / | . | / | . | /
Cc1cccc(NC(=S)N/N=C/c2ccc3c(c2)OCO3)c1 | . | . | . | . | . | /
COc1cccc(C(=O)C2CCCN(Cc3cn[nH]c3C3CCCCC3)C2)c1 (stereo unspecified) | . | . | . | / | . | /
CCOC(=O)c1c(NC(=O)CSc2nnnn2-c2ccccc2)sc2c1CCC(C)C2 (stereo unspecified) | . | . | . | . | . | /
CC(C)(C)c1ccc(C(=O)NNc2ccc(F)cc2F)cc1 | . | . | . | . | 22 | .
CC(=O)c1cccc(NC(=S)NC2CCCCC2)c1 | . | . | . | . | 19 | .
Cc1cc(Cl)ccc1NC(=O)CN1CCCC1 | . | . | . | . | 23 | .
CC(Cl)C(=O)N1CCC(C(=O)NCC2COc3ccccc3O2)CC1 (stereo unspecified) | . | / | . | / | . | /
CN1CCc2nc3ccccc3c(C(=O)OCC(=O)N(CCC#N)c3ccccc3)c2C1 | . | . | . | . | . | /
COc1ccc(S(=O)(=O)N/N=C(/C)c2ccncc2)cc1 | . | . | . | . | . | /
CC(/C=C(\NC(=O)c1ccccc1)C(=O)N=Nc1c(O)[nH]c2ccc(C)cc12)=C\c1ccccc1 | . | . | . | . | 21 | .
Cc1cccc(N2CCN(C(=O)c3cc(S(=O)(=O)N(C)C)ccc3Cl)CC2)c1C | . | / | . | / | . | /
Cc1ncc(CSc2nc3ccccc3[nH]2)c(N)n1 | . | . | . | . | . | /
S=C1NC(c2ccccc2)N2C(=S)NC(c3ccccc3)N12 (stereo unspecified) | . | . | . | . | . | /
COc1ccc(Cc2nnc(N)s2)cc1 | . | . | . | . | 17 | .
COCCN=C1S/C(=C\c2cc(C)n(-c3ccc(F)cc3F)c2C)C(=O)N1C | . | / | . | / | . | /
NNc1nc2c(-c3cccc(C(F)(F)F)c3)nnn2c2ccccc12 | . | . | . | . | 22.5 | .
COc1ccc(N(C(=O)c2ccco2)C(C(=O)NC2CCCC2)c2ccc(N(C)C)cc2)cc1OC (stereo unspecified) | . | . | . | . | 26 | .
CCC(NC(=O)c1ccc2c(ccn2Cc2cccc(-c3ccc(C(=O)O)cc3)c2)c1)c1ccccc1 (stereo unspecified) | . | / | . | / | . | /
COc1ccc(Nc2nc(NCc3ccco3)nc(N/N=C/c3ccc(O)cc3)n2)cc1 | . | . | . | . | 28.5 | .
COc1cccc(C(=O)C2CCCN(Cc3cn(CC(N)=O)c4ccccc34)C2)c1 (stereo unspecified) | . | . | . | . | 19 | .
SMILES | PRMT1 inh | JMJD2C inh | ABHD4 inh | HTRA1 inhibitor | SIAE inh | SIAE inh conf
c1csc(C2=Nn3c(nnc3-c3ccncc3)SC2)c1 | . | . | . | . | 18.8 | .
O=C(NC1CC1)c1cccc(S(=O)(=O)Nc2ccccc2F)c1 | . | . | . | . | 17 | .
CC(=O)c1cccc(N(C(=O)c2ccco2)C(C(=O)NC2CCCCC2)c2ccc(C)o2)c1 (stereo unspecified) | . | . | . | . | 19 | .
C/C(=N\Nc1nc(C)cc(C)n1)c1ccc(N2CCOCC2)cc1 | . | . | . | . | . | /
O=C(NCc1ccco1)c1cccc2c1C(=O)c1ccc(N3CCC(Cc4ccccc4)CC3)cc1S2(=O)=O | / | . | / | . | / | /
COc1ccc(-c2nc(-c3ccc4c(c3)OCO4)[nH]c2-c2ccc(OC)cc2)cc1 | . | . | . | . | 19 | .
Oc1ccc(/C=N/Nc2ncnc3nc[nH]c23)cc1 | . | . | . | . | 18.2 | .
O=C(CCc1c[nH]c2ccccc12)Nc1ccc(Oc2cccnc2)cc1 | . | / | . | / | 22 | 32
O=C(c1ccncc1)N1CC[C@H]2[C@H](CCCN2Cc2cc(F)cc(F)c2)C1 | . | / | . | / | . | /
Cc1ccc(NC(=O)COC(=O)CCn2c(C)csc2=O)c([N+](=O)[O-])c1 | . | . | . | . | . | /
Cn1nc([N+](=O)[O-])c(C(C#N)c2nc3ccccc3n2C)c(Cl)c1=O (stereo unspecified) | . | . | . | . | 27.3 | .
COc1ccc(-c2[nH]c(-c3cccc(OC)c3)nc2SCC(=O)NC2CCCC2)cc1 | . | . | . | . | 23.7 | .
CNc1ccc(OC)cc1-n1cnc(-c2ccc([N+](=O)[O-])cc2)c1 | . | . | . | . | 20 | .
CN1CCN(NC(=O)CN2C(=O)/C(=C/c3ccccc3Cl)SC2=S)CC1 | . | . | . | . | . | /
Nc1c(-c2ccccc2Cl)cnn1-c1cccc([N+](=O)[O-])c1 | . | . | . | . | 74.6 | .
COc1ccc(-c2nc3c(C)cc(Br)cn3c2Cc2ccsc2)cc1OC | . | / | . | / | . | /
Cc1sc2nc(CN3CCOCC3)nc(N3CCOCC3)c2c1C | . | . | . | . | 21 | .
Cc1sc2nc(CN3CCOCC3)nc(N3CCC(C(N)=O)CC3)c2c1C | . | . | . | . | . | /
FC(F)(F)c1ccc2c(c1)NCC1CCCN21 (stereo unspecified) | . | . | . | . | 18 | .
Cc1ccc2c(NCc3ccco3)nc(NC(C)C)nc2c1 | . | / | . | / | . | /
COc1cccc(/C=N/NC(=O)c2ccc3nc[nH]c3c2)c1O | . | . | . | . | . | /
Nc1ccc2nc(-c3ccc(-c4nc5ccc(N)cc5[nH]4)cc3)[nH]c2c1 | . | . | . | / | 17 | 26
Cc1cc(C)nc(SCC(=O)Nc2ncc3c(n2)CCCC3=O)n1 | . | . | . | . | 47.2 | .
COC(=O)[C@]12C[C@H](CC(=O)N3CCOCC3)C(=O)N(CCc3ccc(OC)c(OC)c3)C1=C[C@H](COCc1ccccc1)O[C@@H]2C | . | / | . | / | . | /
Cc1ccc(NCc2ccc(O)c3ncccc23)cc1C | . | . | . | . | . | /
SMILES | PRMT1 inh | JMJD2C inh | ABHD4 inh | HTRA1 inhibitor | SIAE inh | SIAE inh conf
Cc1nc(N2CCN(c3ccccn3)CC2)c2c(C)c(C(=O)Nc3c(C)cc(Br)cc3C)sc2n1 | . | . | . | . | 17 | .
COc1ccccc1NC(=O)Nc1nc(CC(=O)Nc2ccc(N(C)C)cc2)cs1 | . | . | . | . | 27.0 | .
Brc1ccc(-c2csc(Nc3nc(-c4ccc(Br)cc4)cs3)n2)cc1 | . | . | . | . | 42 | .
Cc1ccc(C(C[N+](=O)[O-])n2nc(C)cc2C)cc1 (stereo unspecified) | . | . | . | . | . | /
Cc1[nH]c2ccccc2c1/C=N/Nc1nc(N2CCCCC2)nc(N2CCCCC2)n1 | . | . | . | . | 17.9 | .
O=C(NC(=S)Nc1cccc(NC(=O)c2ccccc2)c1)c1cccc([N+](=O)[O-])c1 | . | . | . | . | 63 | .
